Published values gathered from unrelated publications.
Compare with care: the assays were run in different laboratories.
Effect on: metabolic stability

COc1ccc(CNC(=O)c2c(C)nc3cc(C)ccn23)cc1 — half-life (rat; liver microsomes): 19 min
CCc1cccc(CC)c1-n1c(C)c(C(=O)N2CCNCC2)cc(-c2nc(-c3ccc(Cl)cc3)cs2)c1=O — half-life (rat; liver microsomes; 1 µM; pH 7.4): > 30 min
CCOc1c(O)cc(Br)c2c1CN1CCc3cc(OCC(F)F)c(O)cc3[C@@H]1C2 — half-life (rat; liver S9; 2 µM; pH 7.4): 5.71 min
O=[N+]([O-])c1ccc(CNc2nc(NCc3cccc(C(F)(F)F)c3)nc3[nH]cnc23)cc1 — half-life (rat; liver microsomes; 1 µM; pH 7.4): 17 min
O=C(O)c1ccccc1-c1c2cc(Cl)c(=O)cc-2oc2cc(O)c(Cl)cc12 — half-life (male Sprague-Dawley rat; liver microsomes): 250 min
O=C(OC(C(F)(F)F)C(F)(F)F)N1CCc2ccccc2C1 — half-life (rat; liver microsomes): 12 min
O=C(N[C@H](Cc1c[nH]c2ccccc12)C(=O)Nc1ccncc1)c1ccc(-c2cc(F)ccc2F)cc1F — half-life (rat; liver microsomes): 17 min
N#Cc1cc(NC(=O)[C@H]2c3ccccc3C(=O)N(CC(F)(F)F)[C@@H]2c2cccnc2)ccc1F — half-life (rat; liver microsomes): > 240 min
O=C(OC(C(F)(F)F)C(F)(F)F)N1Cc2ccc(OCCN3CCOCC3)cc2C1 — half-life (rat; liver microsomes): 17 min
CC(C)(C)C[C@@H]1N[C@@H](C(=O)N[C@H]2C[C@](C)(O)C2)[C@H](c2cccc(Cl)c2F)[C@]12C(=O)Nc1cc(Cl)ccc12 — half-life (rat; liver microsomes): > 60 min
CCc1cccc(CC)c1-n1c(C)c(C(=O)NC)cc(-c2nc(-c3ccc(Cl)cc3)cs2)c1=O — half-life (rat; liver microsomes; 1 µM; pH 7.4): 1.5 min
O=c1ccc2ccc(O)cc2o1 — half-life (rat; liver S9; 2 µM; pH 7.4): 6.54 min
N#Cc1ccc(C[C@@H](NC(=O)Nc2ccc(F)cc2)C(=O)N2CCc3ccc(F)cc32)cc1 — half-life (rat; liver microsomes; 10 µM; pH 7.4): > 15 min
Cc1ccc2c(c1)nc(CCc1cccc3cccnc13)n2-c1ccccc1 — half-life (rat; liver microsomes; 1.5 µM): 0.87 min
CCCCN1C(=O)C(COC)NC(=O)C12CCN(Cc1ccc(Oc3ccccc3)cc1)CC2.Cl (stereo not drawn) — half-life (rat; liver microsomes; 5 µM): 16 min
